Among the data in ChEMBL document CHEMBL1144337, “Discovery and structure-activity relationships of 2-benzylpyrrolidine-substituted aryloxypropanols as calcium-sensing receptor antagonists” (Bioorg Med Chem Lett, 2005) are IC50 values, retold here.

The subject of one assay is HEK293. In words: Inhibitory concentration for the inhibition of intracellular [Ca2+] release in HEK cells by using FLIPR technology. Type of assay: functional, cell-based. The note with it: Homo sapiens. Summed up:
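HEK cells over-expressing recombinant human calcium-sensing receptor. Intracellular Ca²⁺ release was stimulated with extracellular Ca²⁺, and inhibition by test compound was read by fluorescence on FLIPR. IC50 values are means of two experiments, with standard deviation reported.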

For assay [1], the target named is Voltage-gated inwardly rectifying potassium channel KCNH2 (Homo sapiens, UniProt Q12809). The experiment in a line: Inhibitory concentration against human Kv11.1 ERG potassium channel. In a few lines: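 Inhibition of hERG K+ current, measured by a patch-clamp assay, reported as an IC50.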
Chain of Voltage-gated inwardly rectifying potassium channel KCNH2 (Q12809 whole entry): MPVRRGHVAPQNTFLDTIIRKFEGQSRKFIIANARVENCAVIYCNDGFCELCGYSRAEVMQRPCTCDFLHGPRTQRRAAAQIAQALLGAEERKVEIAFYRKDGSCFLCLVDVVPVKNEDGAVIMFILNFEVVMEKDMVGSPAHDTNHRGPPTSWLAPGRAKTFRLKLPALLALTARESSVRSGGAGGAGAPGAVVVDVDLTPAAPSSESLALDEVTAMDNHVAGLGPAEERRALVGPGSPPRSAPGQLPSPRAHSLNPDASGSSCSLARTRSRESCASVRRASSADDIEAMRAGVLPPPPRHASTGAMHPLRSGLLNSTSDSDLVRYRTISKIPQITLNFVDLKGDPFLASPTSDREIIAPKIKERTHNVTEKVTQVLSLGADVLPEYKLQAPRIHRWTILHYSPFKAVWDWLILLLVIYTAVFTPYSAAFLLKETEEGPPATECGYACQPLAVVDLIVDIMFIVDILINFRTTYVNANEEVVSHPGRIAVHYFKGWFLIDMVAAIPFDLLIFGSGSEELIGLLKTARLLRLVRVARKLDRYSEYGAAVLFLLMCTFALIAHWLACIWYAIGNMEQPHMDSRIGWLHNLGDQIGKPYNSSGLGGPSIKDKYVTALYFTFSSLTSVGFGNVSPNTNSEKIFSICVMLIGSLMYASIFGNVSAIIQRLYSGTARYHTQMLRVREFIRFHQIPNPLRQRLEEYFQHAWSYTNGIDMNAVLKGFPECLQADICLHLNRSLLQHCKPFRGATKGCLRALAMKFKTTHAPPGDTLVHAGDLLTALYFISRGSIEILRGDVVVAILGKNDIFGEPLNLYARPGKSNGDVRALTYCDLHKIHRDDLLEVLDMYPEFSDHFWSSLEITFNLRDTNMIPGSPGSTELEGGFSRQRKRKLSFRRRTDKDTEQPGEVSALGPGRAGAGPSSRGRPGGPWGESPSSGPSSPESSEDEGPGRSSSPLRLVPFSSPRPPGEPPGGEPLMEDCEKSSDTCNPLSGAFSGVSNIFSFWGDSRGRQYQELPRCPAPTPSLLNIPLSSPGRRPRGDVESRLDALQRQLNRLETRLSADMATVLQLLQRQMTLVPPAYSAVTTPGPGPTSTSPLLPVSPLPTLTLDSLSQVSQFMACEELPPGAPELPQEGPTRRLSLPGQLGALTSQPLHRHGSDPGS

As a reminder, the IC50 is the concentration that gives 50% inhibition. A high value points to a need for much substance. In the assay with HEK293, `N#Cc1c(Cl)cccc1OC[C@H](O)CN1CCC[C@H]1Cc1ccccc1` had a half-inhibitory concentration (IC50) of 120 nM.
Same read-out and setting: next, `N#Cc1c(Cl)cccc1OC[C@H](O)CN1CCC(Cc2cc(F)ccc2F)CC1`: 2100 nM; `COc1ccccc1C[C@@H]1CCCN1C[C@@H](O)COc1cccc(Cl)c1C#N`: more than 30000 nM; `COc1cccc(CC2CCN(C[C@@H](O)COc3cccc(Cl)c3C#N)CC2)c1`: 640 nM.
Same read-out and setting: then `N#Cc1c(Cl)cccc1OC[C@H](O)CN1CCC(Cc2ccccc2)CC1`, with 2200 nM.
On the same count and under the same terms, then `CN(C)c1ccc(C[C@@H]2CCCN2C[C@@H](O)COc2cccc(Cl)c2C#N)cc1`, with 1900 nM.
In the assay with HEK293, `N#Cc1c(Cl)cccc1OC[C@H](O)CN1CCC(Cc2ccccc2)C1` (stereo not given in full) registered a half-inhibitory concentration (IC50) of 10000 nM.
The same measure, in the same setting: then `N#Cc1c(Cl)cccc1OC[C@H](O)CN1CCCC1Cc1ccccc1` (stereo not given in full), with 350 nM; and `N#Cc1c(Cl)cccc1OC[C@H](O)CN1CCC[C@H]1Cc1ccc(O)cc1`, with more than 30000 nM; and `COc1cccc(C[C@@H]2CCCN2C[C@@H](O)COc2cccc(Cl)c2C#N)c1`, with 130 nM.
With `CC(C)(Cc1ccc2ccccc2c1)NC[C@@H](O)COc1cccc(Cl)c1C#N`, the half-maximal inhibitory concentration (IC50) was found to be 80 nM in the assay on HEK293 and 194 nM in assay [1].
Compound `N#Cc1c(Cl)cccc1OC[C@H](O)CN1CC[C@@H](O)[C@H]1Cc1ccccc1` yielded a half-inhibitory concentration (IC50) in the assay on HEK293 of 1400 nM.
Still for that read-out and setting: next, `COc1cccc(C(O)[C@@H]2CCCN2C[C@@H](O)COc2cccc(Cl)c2C#N)c1` (stereo not given in full): more than 30000 nM; `N#Cc1c(Cl)cccc1OC[C@H](O)CN1CCCC(Cc2ccccc2)C1` (stereo not given in full): more than 30000 nM.
The compound `N#Cc1c(Cl)cccc1OC[C@H](O)CN1CCCCC1Cc1ccccc1` (stereo not given in full) gave an IC50 in the assay with HEK293 of more than 30000 nM.
On the same count and under the same terms, next, `N#Cc1c(Cl)cccc1OC[C@H](O)CN1CC[C@H](F)[C@H]1Cc1ccccc1`: 2800 nM; `N#Cc1c(Cl)cccc1OC[C@H](O)CN1CCC[C@H]1Cc1cccc(F)c1`: 150 nM; `COc1ccc(C[C@@H]2CCCN2C[C@@H](O)COc2cccc(Cl)c2C#N)cc1`: 200 nM.
Still for that read-out and setting: then `N#Cc1c(Cl)cccc1OC[C@H](O)CN1CCC[C@H]1C(O)c1cccc(F)c1` (stereo not given in full), with 2300 nM; and `N#Cc1c(Cl)cccc1OC[C@H](O)CN1CCC(F)(F)[C@H]1Cc1ccccc1`, with more than 30000 nM.
On the same count and under the same terms, then `COc1ccc(CC2CCN(C[C@@H](O)COc3cccc(Cl)c3C#N)CC2)cc1`, with more than 30000 nM.
Compound `N#Cc1c(Cl)cccc1OC[C@H](O)CN1CCC[C@@H]1Cc1ccccc1` showed a half-inhibitory concentration (IC50) with HEK293 of more than 30000 nM.
On the same count and under the same terms, next, `N#Cc1c(Cl)cccc1OC[C@H](O)CN1CCC[C@H]1Cc1ccccc1O`: 100 nM.
In the assay with HEK293, `COc1ccc(C[C@@H]2CCCN2C[C@@H](O)COc2cccc(Cl)c2C#N)cc1OC` registered a concentration for half-maximal inhibition (IC50) of 410 nM.
